The values that follow come from ChEMBL document CHEMBL1124794, “Synthesis, chemistry, and antineoplastic activity of alpha-halopyridinium salts: potential pyridone prodrugs of acylated vinylogous carbinolamine tumor inhibitors” (J Med Chem, 1990).

Data set [1] has as its system L1210. The experiment in a line: In vivo activity against murine L1210 tumor system at the dose of 60 mg/kg, activity expressed as KE. It counts as functional, Mus musculus. The method, boiled down: (§1)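 L1210 lymphocytic leukemia: ascitic fluid with ca. 10^6 cells injected ip into CD2F1 mice. Dosing started 24 h after inoculation and was repeated daily for five doses in total, from solutions or suspensions made fresh each day. Toxicity day survivors were scored on day 5. Body weight difference is day 5 minus day 1. %T/C is based on median survival time versus controls.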

For data set [2], the system named is L1210. The experiment in a line: In vivo activity against murine L1210 tumor system at the dose of 36 mg/kg, activity expressed as KE. The class given is functional, Mus musculus. The method in brief: as §1
Data set [3] has as its system L1210. The data set can be described thus: In vivo activity against murine L1210 tumor system at the dose of 166.7 mg/kg, activity expressed as KE. The class given is functional, Mus musculus. The method, boiled down: as §1
Data set [4] can be described thus: In vivo activity against murine M5076 tumor system at the dose of 166.7 mg/kg, activity expressed as TDS; 4/10. The class given is functional, Mus musculus. The method, boiled down:
(§2)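 M5076: ascitic fluid with ca. 10^6 cells inoculated ip into CD2F1 mice. Dosing started 24 h after inoculation and was then given every 4 days for four doses in total, from solutions or suspensions made fresh each day. Toxicity day survivors were scored on day 5. Body weight difference is day 14 minus day 1. %T/C is based on median survival time versus controls.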

Data set [5] deals with P388. The experiment in a line: In vivo activity against P388 Lymphocytic Leukemia in CD2F1 mice at the dose of 200 mg/kg, activity expressed as TDS; 6/6. It counts as functional, Mus musculus. The method, boiled down:
(§3)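 CD2F1 mice were inoculated with ascitic fluid holding ca. 10^6 P388 cells. Drug was given daily from 24 h after inoculation, from solutions or suspensions made fresh each day, some as a saline suspension. TDS is survivors/initial animals on day 5. BWD is body weight on day 5 minus day 1. %T/C compares median survival of treated and control mice.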

A short description of data set [6]: In vivo activity against murine M5076 tumor system at the dose of 21.6 mg/kg, activity expressed as %T/C. The class given is functional, Mus musculus. The method, boiled down: as §2
Data set [7] in a line: In vivo activity against murine M5076 tumor system at the dose of 100 mg/kg, activity expressed as KE. The class given is functional, Mus musculus. The method, boiled down: as §2
In data set [8] the test system is L1210. The data set can be described thus: In vivo activity against murine L1210 tumor system at the dose of 60mg/kg, activity expressed as %T/C. It counts as functional, Mus musculus. The method, boiled down:
as §1

Data set [9] has as its system P388. The data set can be described thus: In vivo activity against P388 Lymphocytic Leukemia in CD2F1 mice at the dose of 50 mg/kg, activity expressed as body weight difference. The class given is functional, Mus musculus. The method in brief:
as §3

The nature of data set [10]: Effect of phosphate buffer on the hydrolysis of alpha Fluoropyridinium Moity at the concentration of 0.05M, pH 8.0,25degree C. The class given is ADME. The method in brief: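 α-Fluoropyridinium hydrolysis to pyridone in phosphate buffer at 0.02, 0.05 or 0.10 M, pH 6.5 or 8.0, ionic strength […] °C. Pyridinium UV absorbance maximum followed with time to give pseudo-first-order kobs and half-life.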

Data set [11] relates to MX1. The data set can be described thus: In vivo activity against murine MX-1 tumor system at the dose of 150 mg/kg, activity expressed as TDS; 0/6. The class given is functional, Mus musculus.
The test system of data set [12] is L1210. The data set can be described thus: In vivo activity against murine L1210 tumor system at the dose of mg/kg, activity expressed as KE. It counts as functional, Mus musculus. The method, boiled down: as §1
Data set [13] concerns MX1. The data set can be described thus: In vivo activity against murine MX-1 tumor system at the dose of 37.5 mg/kg, activity expressed as %T/C. The class given is functional, Mus musculus.
For data set [14], the system named is MX1. The experiment in a line: In vivo activity against murine MX-1 tumor system at the dose of 75 mg/kg, activity expressed as body weight difference. It counts as functional, Mus musculus.

In the case of `CC(C)NC(=O)OCc1c(COC(=O)NC(C)C)c(-c2ccn(C)c(=O)c2)n2c1CCC2`, the KE is listed as -0.5 in the data set on L1210 [1], -0.86 in the data set on L1210 [2], -2.29 in the data set on L1210 [3] and -1.49 in data set [7]. In addition, the TDS is 4 in data set [4] and 6 in the data set on P388 [5]. Besides, the T/C in data set [6] is 107%; with L1210 [8] it was 141%.
Take `CC(C)NC(=O)OCc1c(COC(=O)NC(C)C)c(-c2cc[n+](C)c(F)c2)n2c1CCC2.[I-]`: the results for the BWD in the data set on P388 [9] and in the data set with MX1 [14] were -0.8 g and 0.2 g, respectively. This compound also came in with a K obs in [10] of 0.02 min⁻¹. The TDS with MX1 [11] is 0. For the same compound, the KE in the data set on L1210 [12] is given as -2.08. The T/C in the data set with MX1 [13] worked out at 69%.
